# Dynein transport: dynein cargo transport inhibition | 3617.4 mouse cells, GR-EGFP nuclear translocation imaging; test concentration mostly 20 µM; stimulated with dexamethasone, 1 µM; hits give low values | z-score, hits read low | hit rate 0.47% among 220,000 | AID 1381;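 active = plate z-score of nuclear minus cytoplasmic receptor signal below a set negative limit, without overly bright fluorescence or cell loss, cut at about -3.5 in these data, passing the limit was not always enough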;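 note: z-score of nuclear minus cytoplasmic ring GR-EGFP intensity difference per well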
#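 Also added: dexamethasone, 1.0 µM final. Medium: tet-free, stripped-serum medium. Detection: fixed, Hoechst-stained cells imaged at 10x for EGFP. Read-out: nuclear-to-cytoplasmic GR-EGFP distribution per well. Times: induction 48 h, compound 1 h, agonist 30 min.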
# RAM network inh: blocks the yeast RAM network | S. cerevisiae dse1pr::URA3 reporter, 5-FOA growth OD615, 2 d; analog-sensitive cbk1-as2 kinase mutant strain | inhibition, % at 50 µM | hit rate 1.8% among 190,000 | AID 868;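 active = inhibition above a set limit, 3 SD over mean compound inhibition, cut at about 8.4% in these data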;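 note: 0% = DMSO-only wells with no growth and 100% = 10 µM 1-NA-PP1 full growth; inhibition rescues growth on 5-FOA so higher OD means more RAM inhibition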
# p-CIP stab down: compounds decreasing mouse p/CIP protein stability; decrease of EGFP signal, % at 10 µM; Q05BA5; F442A p/CIP-EGFP cells, EGFP fluorescence, 16 h; hit rate 0.01% among 290,000;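 active = EGFP signal decrease of at least 30% at 10 µM or well 3 SD below plate mean, unless failing retest; inactive = the rest, including hits failing retest or dose response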
# Target sequence (Q05BA5 1-1403): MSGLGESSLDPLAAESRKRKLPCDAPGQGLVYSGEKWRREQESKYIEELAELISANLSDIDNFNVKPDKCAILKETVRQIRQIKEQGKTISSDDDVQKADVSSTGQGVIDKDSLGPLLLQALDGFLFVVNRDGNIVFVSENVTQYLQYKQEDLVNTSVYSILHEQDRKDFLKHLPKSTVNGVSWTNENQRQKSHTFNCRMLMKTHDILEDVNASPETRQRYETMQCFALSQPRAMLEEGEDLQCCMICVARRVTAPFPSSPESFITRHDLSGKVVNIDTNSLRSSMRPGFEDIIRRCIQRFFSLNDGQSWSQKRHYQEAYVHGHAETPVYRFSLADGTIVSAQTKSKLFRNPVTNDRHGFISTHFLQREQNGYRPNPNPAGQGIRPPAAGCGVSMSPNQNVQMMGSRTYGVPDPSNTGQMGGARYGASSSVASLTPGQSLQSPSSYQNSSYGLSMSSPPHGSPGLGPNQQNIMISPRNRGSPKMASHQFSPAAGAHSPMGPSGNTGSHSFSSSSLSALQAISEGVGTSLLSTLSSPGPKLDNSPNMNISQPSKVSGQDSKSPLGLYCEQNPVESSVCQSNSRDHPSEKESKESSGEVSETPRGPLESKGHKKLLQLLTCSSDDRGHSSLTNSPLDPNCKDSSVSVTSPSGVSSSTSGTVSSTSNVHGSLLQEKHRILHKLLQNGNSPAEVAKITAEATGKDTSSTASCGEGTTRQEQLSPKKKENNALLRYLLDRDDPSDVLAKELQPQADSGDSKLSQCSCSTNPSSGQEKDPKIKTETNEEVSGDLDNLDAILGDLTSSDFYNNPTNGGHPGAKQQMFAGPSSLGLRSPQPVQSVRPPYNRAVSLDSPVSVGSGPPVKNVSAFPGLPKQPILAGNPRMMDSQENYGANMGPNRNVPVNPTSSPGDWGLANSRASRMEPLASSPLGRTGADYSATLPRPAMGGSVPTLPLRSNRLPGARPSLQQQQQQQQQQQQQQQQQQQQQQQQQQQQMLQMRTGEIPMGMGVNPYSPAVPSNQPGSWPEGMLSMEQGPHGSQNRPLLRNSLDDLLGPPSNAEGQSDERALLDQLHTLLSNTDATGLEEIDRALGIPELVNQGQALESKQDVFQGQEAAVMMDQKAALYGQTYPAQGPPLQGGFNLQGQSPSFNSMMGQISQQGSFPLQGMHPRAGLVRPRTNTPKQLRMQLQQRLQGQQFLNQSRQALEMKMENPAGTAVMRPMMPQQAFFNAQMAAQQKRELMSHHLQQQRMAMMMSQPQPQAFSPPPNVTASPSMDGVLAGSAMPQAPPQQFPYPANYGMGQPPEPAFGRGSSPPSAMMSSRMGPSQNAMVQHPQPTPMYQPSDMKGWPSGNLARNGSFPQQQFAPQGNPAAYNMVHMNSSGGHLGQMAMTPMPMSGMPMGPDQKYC
# p47phox inh: p47phox (human) inhibition. P14598. p47phox/p22phox peptide binding, fluorescence polarization, 2 h. inhibition, % at 24.7 µM. hit rate 0.53% among 220,000. AID 1274;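 active = inhibition above about 30%, limit read from the data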;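 note: 0% = p47phox with labelled peptide and 100% = labelled peptide alone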
# * = called active by the depositor; · = no result shown. Only some compounds are listed: those with a hit (about 1.9% of all), similar ones and a draw of the others.
SMILES,Dynein transport,RAM network inh,p-CIP stab down,p47phox inh
CCc1nnc(NC(=O)CSc2nc(C3CCCCC3)nc3ccccc23)s1,0.92,10*,2,-8
c1ccc2c(c1)CCN(c1nc(CN3CCOCC3)nc3sc4c(c13)CCCC4)C2,0.31,0,-21,-19
O=C(CSc1ccc([N+](=O)[O-])cn1)Nc1ccccc1N1CCOCC1,·,·,-2,·
CCCCn1c(N)c(N(CCOC)C(=O)C2CCN(S(=O)(=O)c3ccc(Cl)cc3)CC2)c(=O)[nH]c1=O,·,·,-1,·
C#Cc1ccc([C@@H]2C=C(C(=O)OCC=C)O[C@H](OCc3ccc(CO)cc3)C2)cc1,-0.92,10*,-7,·
N#CC(C(N)=O)=C1CCCCC1,0.45,·,8,75*
C=CCn1c(SCC(=O)OCC)nc2cc(C(=O)NCc3ccco3)ccc2c1=O,-1,3,-3,3
Cn1cnnc1Sc1nc([N+](=O)[O-])nn1C,0.37,1,-5,2
CC(Oc1ccc(-c2ccccc2)c(F)c1)c1ccn(S(=O)(=O)c2ccc(F)cc2)n1 (stereo not drawn),1,9.4*,-1,-4
CC(=O)c1cn(N2CCCCC2)c(=O)[nH]c1=O,·,·,-4,·
COc1ccc(/C=N/Nc2nc(Nc3ccccc3)nc(N3CCCCC3)n2)cc1OC,0.61,0,-14,-14
Cc1ccc(S(=O)(=O)c2c(COC(=O)c3ccccc3Cl)c(-c3ccccc3)nn2C)cc1,-0.91,5,5,-5
Cc1cccc(C)c1NC(=O)C1CCN(S(C)(=O)=O)CC1,·,·,-7,·
Cc1sc(NC(=O)c2ccccc2)c(C(=O)c2ccccc2)c1C,-0.49,11*,0,-7
CC(OC(=O)/C=C/c1ccco1)C(=O)Nc1cccc([N+](=O)[O-])c1 (stereo not drawn),1,9.0*,-16,1
CCN(CC)C(=O)CSc1nc2cc3c(cc2c(=O)n1CCCC(=O)NCCc1ccc(OC)c(OC)c1)OCO3,1.5,5,-1,11
COc1cc(NC(=S)NCCC(c2ccccc2)c2ccccc2)cc(OC)c1,-0.34,9.1*,-3,-27
O=C(Nc1ccc(Cl)cn1)c1ccc(COc2ccccc2Br)o1,0.27,11*,-5,-16
COc1cccc(-c2nc3sc4c(c3c(=O)[nH]2)CCCCC4)c1,-0.42,0,-14,-22
O=C(c1ccco1)N1CCCN(Cc2nc(-c3cccs3)no2)CC1,-0.46,1,-18,-1
Cn1cc(S(=O)(=O)NCc2ccc3c(c2)OCO3)c(C(F)(F)F)n1,·,·,-8,·
CCOc1cc(S(=O)(=O)n2cc(-c3ccc(F)cc3)c(N)n2)cc(OCC)c1OCC,0.55,9.0*,-5,-9
N#CC1=C(N)N2C(=C(C#N)C1c1cccc(Br)c1)Nc1ccccc12 (stereo not drawn),-0.26,8.9*,-26,-19
CC(C)C1OC(c2cccc(NC(=O)c3cccs3)c2)OCC1(C)C (stereo not drawn),1,9.3*,0,-13
CCCCCc1c(C)nc(N2CCc3ccccc3C2)[nH]c1=O,-0.58,3,-1,-4
SMILES,Dynein transport,RAM network inh,p-CIP stab down,p47phox inh
Cc1ccc(CNC(=O)c2ccc(CN3CCOCC3)cc2)cc1,-0.74,3,-6,37*
O=C(NCc1ccccc1)c1cccc(COc2ccccc2Cl)c1,-0.89,8.6*,5,-3
CN1CCN(C(=S)NC(=O)c2ccc(C(C)(C)C)cc2)CC1,-0.45,0,5,-3
COC(=O)c1nn(-c2ccccc2)c(Cl)c1/C=N/OCc1ccc(C)cc1,0.011,10*,-1,3
CCn1nc([N+](=O)[O-])c(C(C#N)c2nc3ccccc3n2C)c(Cl)c1=O (stereo not drawn),-1.7,6,-11,0
CC(C)Oc1ccc(CCc2n[nH]c(=S)n2-c2ccccc2)cc1,-0.068,3,-9,0
O=C(CSc1nnc(SCc2ccccc2Cl)s1)N/N=C/c1c[nH]c2ccccc12,0.7,8,-18,-17
CCc1ccc(NS(=O)(=O)c2c(C(=O)N3CCOCC3)c(C)n(C)c2C)cc1,·,·,5,·
Cc1csc(SCC(=O)Nc2cccc3nsnc23)n1,3.8,0,-9,144*
COc1cc(NC(=O)c2ccc(NS(=O)(=O)c3c(C)noc3C)cc2)cc(OC)c1,1.2,11*,13,-5
CCN(CC)S(=O)(=O)c1ccc(C(=O)OCC(=O)Nc2sc3c(c2C#N)CCCCC3)cc1,1,8,11,-45
CCCC(=O)n1nc(-c2ccc(C)cc2)nc1NCc1ccco1,0.77,3,-5,2
COC(=O)C1=C(C)N(CCc2ccc(OC)cc2)C(=O)C1,-0.91,2,-11,92*
COc1ccc(-c2nc(NC(=O)c3ccc(OCC(=O)N4CCOCC4)c(OC)c3)sc2C)cc1,0.84,9.0*,-20,-9
Cc1ccc(C(=O)Nc2ccccc2Oc2ccccc2)cc1[N+](=O)[O-],-1.4,11*,-1,-3
CC(Oc1ccccc1F)C(=O)NNC(=O)c1ccc(F)c(S(=O)(=O)N2CCOCC2)c1 (stereo not drawn),·,·,0,·
C=CCNc1nc(Cl)nc(Nc2cc(Cl)ccc2OC)n1,·,·,7,·
CCCCc1c(C)nc2c(OC)cccc2c1SCCC(=O)O,-1.1,1,-1,34*
CC1=C(C(=O)OCc2ccccc2)C(c2ccccc2)NC(=O)N1CCCCCC(=O)O (stereo not drawn),-0.16,10*,4,-2
O=S(=O)(c1ccc(Cl)c(Cl)c1)c1snnc1-c1ccccc1,-4*,7,7,-17
COc1ccc2c(c1)C(C)CC(C)(C)N2C(=O)Nc1ccccc1 (stereo not drawn),·,·,-10,·
Cc1ccccc1-c1nc(CS(=O)(=O)CC(=O)NCCCN2CCCC2)c(C)o1,-0.71,3,-3,-13
O=C(O)C1CCCCC1C(=O)NCc1cn2ccccc2n1 (stereo not drawn),-0.19,0,6,36*
Cc1cccc(N2CCN(C(=O)c3ccc(-n4cncn4)c([N+](=O)[O-])c3)CC2)c1C,·,·,-2,·
Cc1ccc(Cn2c(=O)sc3ccccc3c2=O)cc1,-0.44,5,3,-9
SMILES,Dynein transport,RAM network inh,p-CIP stab down,p47phox inh
Cc1cccc(Nc2nc3c(S(=O)(=O)c4ccccc4)nnn3c3ccccc23)c1,-0.035,3,-1,-6
CCOc1ccc(NC(=O)C23CC4CC(C2)CC(c2ccccc2)(C4)C3)cc1,-0.33,8.6*,-16,-5
O=C(NNC(=O)c1cc([N+](=O)[O-])ccc1Cl)c1cccs1,1.3,1,1,-6
O=C(Cc1cccc2ccccc12)Nc1ccc(OC(F)F)c(Cl)c1,-0.3,7,3,-16
CN(C)S(=O)(=O)c1cccc(NC(=O)COC(=O)c2ccc(Br)o2)c1,1,0,-16,-13
CCN1CCN(CCCNC(=O)c2ccc3c(Cl)c4c(nc3c2)CCCC4)CC1,·,·,-4,·
